The target in series [1] is T1, Nuclear receptor subfamily 1 group D member 1 (Homo sapiens) (UniProt P20393).
T1 sequence (whole entry): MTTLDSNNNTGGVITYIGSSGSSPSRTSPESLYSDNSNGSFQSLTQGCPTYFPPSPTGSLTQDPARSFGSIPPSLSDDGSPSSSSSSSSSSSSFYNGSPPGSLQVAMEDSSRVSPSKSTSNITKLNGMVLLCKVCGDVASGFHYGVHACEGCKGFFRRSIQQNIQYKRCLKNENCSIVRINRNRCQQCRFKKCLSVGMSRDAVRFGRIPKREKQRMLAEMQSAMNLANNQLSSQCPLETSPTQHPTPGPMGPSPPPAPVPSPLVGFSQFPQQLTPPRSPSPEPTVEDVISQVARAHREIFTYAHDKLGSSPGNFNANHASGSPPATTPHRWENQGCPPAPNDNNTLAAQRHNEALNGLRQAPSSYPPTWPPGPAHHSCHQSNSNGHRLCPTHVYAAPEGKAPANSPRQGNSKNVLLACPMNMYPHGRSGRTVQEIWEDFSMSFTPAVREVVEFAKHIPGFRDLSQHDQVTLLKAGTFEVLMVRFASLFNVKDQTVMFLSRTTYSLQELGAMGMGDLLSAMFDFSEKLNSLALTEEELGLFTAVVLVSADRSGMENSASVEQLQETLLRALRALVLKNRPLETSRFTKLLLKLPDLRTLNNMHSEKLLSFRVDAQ
Kind of series: Agonist activity at Rev-Erbalpha expressed in HEK293 cells coexpressing […] promoter assessed as repression of transcription at 10 uM after 24 hrs by dual-Glo luciferase assay relative to control. In kind it is functional, cell-based. The essentials:
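Cells co-transfected with full-length Rev-erbα expression plasmid plus Bmal1 promoter-luciferase reporter; renilla luciferase for normalization and toxicity check. Average of 2 or more experiments.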

Series [2] concerns the target T2, Nuclear receptor subfamily 1 group D member 1 (Homo sapiens, UniProt P20393).
T2 sequence (P20393 whole entry): T1 sequence (whole entry)
Kind of series: Agonist activity at Rev-Erbalpha expressed in HEK293 cells coexpressing […] promoter assessed as repression of transcription after 24 hrs by dual-Glo luciferase assay. The class given is functional, cell-based. The essentials:
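Cells co-transfected with full-length Rev-erbα expression plasmid and Bmal1 promoter-driven luciferase reporter. Renilla luciferase used for normalization and toxicity monitoring. Average of 2 or more experiments.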

Series [3] can be described thus: Drug uptake in C57BL/6 mouse brain at 10 mg/kg, ip measured after 2 hrs by LC-MS/MS analysis. In kind it is ADME, organism-based. Conditions: read-out: Drug uptake. Also noted: dose 10 mg/kg, route intraperitoneal. In a few lines:
(§1)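 C57Bl6 mice (n = 3) given 10 mg/kg IP in 10:10:80 DMSO:Tween:water; blood and brain collected at 2 h. Plasma frozen at −80°C. Plasma and brain mixed with acetonitrile (1:5 v:v or w:v), brain probe-sonicated. Drug quantified by LC-MS/MS against standards in plasma or blank brain matrix.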

Series [4] is described as follows: Plasma concentration in C57BL/6 mouse at 10 mg/kg, ip measured after 2 hrs by LC-MS/MS analysis. In kind it is ADME, organism-based. Also noted: dose 10 mg/kg, route intraperitoneal. The essentials:
as §1

Series [5] can be described thus: Drug uptake in C57BL/6 mouse brain at 50 mg/kg, ip measured after 8 hrs by LC-MS/MS analysis.

Usually EC50 stands for the concentration at which the effect is half-maximal.

The structures appear in SMILES notation.

Consider `Cc1ccc(S(=O)(=O)N(CC(=O)OC(C)(C)C)Cc2ccc([N+](=O)[O-])s2)cc1`, for which, in series [1], the Ratio was 0.5. Besides, the EC50 in series [2] turned out to be 3000 nM.

For `O=C(O)CN(Cc1ccc(Cl)cc1)Cc1ccc([N+](=O)[O-])s1`, the Ratio in series [1] stood at 0.85.

Consider `CC(C)(C)OC(=O)CN(Cc1ccc([N+](=O)[O-])s1)S(=O)(=O)c1cccc2ccccc12`, for which the Ratio in series [1] is 0.37. In addition, the EC50 in series [2] was found to be 800 nM.

For the compound `CC(C)(C)OC(=O)CN(Cc1ccc(Cl)cc1)Cc1cnc[nH]1`, the Ratio in series [1] came out at 0.88.

For `N#CCN(Cc1ccc(Cl)cc1)Cc1ccc([N+](=O)[O-])s1`, in series [1], the Ratio came out at 0.79. Also, the EC50 in series [2] amounted to 2500 nM.

Turning to `CS(=O)(=O)n1ccc(CN(Cc2ccc(Cl)cc2)Cc2ccc([N+](=O)[O-])s2)c1`, the Ratio in series [1] amounted to 1.

Regarding `O=[N+]([O-])c1ccc(CN(Cc2ccc(Cl)cc2)CC2CCN(S(=O)(=O)Cc3ccccc3)C2)s1` (racemic), the Ratio in series [1] was found to be 0.4. Also, in series [2], the EC50 turned out to be 630 nM.

Regarding `O=[N+]([O-])c1ccc(CN(Cc2ccc(Cl)cc2)CC2CCN(Cc3ccccc3)C2)s1` (racemic), the Ratio in series [1] is 1.

For `CC(C)(C)OC(=O)CN(Cc1ccc([N+](=O)[O-])s1)C(=O)c1cccc2ccccc12`, in series [1], the Ratio is 0.48. In addition, in series [2], the EC50 turned out to be 2600 nM.

For `CC(C)(C)OC(=O)CN(Cc1ccc([N+](=O)[O-])cc1)Cc1ccc([N+](=O)[O-])s1`, the Ratio in series [1] came out at 0.58. Besides, in series [2], the EC50 came out at 2500 nM.

`COc1ccc(CN(CC(=O)OC(C)(C)C)Cc2ccc([N+](=O)[O-])s2)cc1`: the Ratio in series [1] was determined as 0.68. In series [2], the concentration for a half-maximal effect (EC50) was 2900 nM.

On to `CC(C)(C)OC(=O)N1CCC(N(Cc2ccc(Cl)cc2)Cc2ccc([N+](=O)[O-])s2)CC1`, for which, in series [1], the Ratio worked out at 0.31.

Consider `CC(C)(C)OC(=O)CN(Cc1ccc2ccccc2c1)Cc1ccc([N+](=O)[O-])s1`, for which the Ratio in series [1] turned out to be 0.6.

Regarding `CCCCNC(=O)N1CCC(CN(Cc2ccc(Cl)cc2)Cc2ccc([N+](=O)[O-])s2)C1` (racemic), the concentration at 2 h stood at 240 nM in series [3] and 530 nM in series [4]. Besides, the Ratio in series [1] is 0.35. Further, the concentration for a half-maximal effect (EC50) in series [2] amounted to 670 nM.

Consider `Cc1ccc(S(=O)(=O)N2CCC(CN(Cc3ccc(Cl)cc3)Cc3ccc([N+](=O)[O-])s3)C2)cc1` (racemic), for which, in series [1], the Ratio was greater than 1.

Turning to `C=CCOC(=O)N1CCC(CN(Cc2ccc(Cl)cc2)Cc2ccc([N+](=O)[O-])s2)C1` (racemic), the Ratio in series [1] worked out at 0.35. Also, in series [2], the EC50 worked out at 670 nM.

On to `O=[N+]([O-])c1ccc(CN(Cc2ccc(Cl)cc2)CC2CCN(S(=O)(=O)c3cccc4ccccc34)C2)s1` (racemic), for which the Ratio in series [1] was determined as 0.45. Moreover, the 50% effective concentration (EC50) in series [2] is 450 nM.

Regarding `CC(C)(C)OC(=O)CN(Cc1ccc([N+](=O)[O-])s1)Cc1cccc2ccccc12`, the Ratio in series [1] came to 0.6. Besides, in series [2], the half-maximal effective concentration (EC50) is 2500 nM.

As to `CC(C)(C)OC(=O)CN(Cc1ccc(Cl)cc1)Cc1cccs1`, in series [1], the Ratio came out at 0.93.

With `O=[N+]([O-])c1ccc(CN(Cc2ccc(Cl)cc2)Cc2ccc(C(F)(F)F)cc2)s1`, the Ratio in series [1] stood at 0.45. The 50% effective concentration (EC50) in series [2] was 5500 nM.

In the case of `CC(C)(C)OC(=O)CN(Cc1ccc(Cl)cc1)CC1CCCC1`, the Ratio in series [1] was found to be 1.1.

For `CCOC(=O)N1CCC(CN(Cc2ccc(Cl)cc2)Cc2ccc([N+](=O)[O-])s2)C1` (racemic) [SR9009], the concentration at 8 h in series [5] is 8700 nM.

As for `CC(C)(C)OC(=O)N1CCC(N(Cc2ccc(Cl)cc2)Cc2ccc([N+](=O)[O-])s2)C1` (racemic), in series [1], the Ratio is 0.24. For the same compound, the EC50 in series [2] stood at 1600 nM.

Regarding `O=[N+]([O-])c1ccc(CN(Cc2ccc(Cl)cc2)CC2CCCCC2)s1`, the Ratio in series [1] amounted to 0.3. The half-maximal effective concentration (EC50) in series [2] is 7400 nM.

As to `CC(C)(C)OC(=O)CN(Cc1ccc(Cl)cc1)Cc1nc2ccccc2s1`, the Ratio in series [1] stood at 0.82.

`CC(C)(C)OC(=O)N1CCC(CN(Cc2ccc(Cl)cc2)Cc2ccc([N+](=O)[O-])s2)C1` (racemic): in series [1], the Ratio was 0.33. Moreover, the EC50 in series [2] was found to be 1800 nM.

For `O=[N+]([O-])c1ccc(CN(Cc2ccc(Cl)cc2)CC2COc3ccccc3O2)s1` (racemic), in series [1], the Ratio was 0.4. In addition, in series [2], the EC50 was 7800 nM.

Turning to `CN1CCC(CN(Cc2ccc(Cl)cc2)Cc2ccc([N+](=O)[O-])s2)C1` (racemic), the Ratio in series [1] is 0.95.

In the case of `NC(=O)CN(Cc1ccc(Cl)cc1)Cc1ccc([N+](=O)[O-])s1`, the Ratio in series [1] stood at 0.75. For the same compound, the EC50 in series [2] was 3000 nM.

As to `O=[N+]([O-])c1ccc(CN(Cc2ccc(Cl)cc2)Cc2ccc3ccccc3c2)s1`, the Ratio in series [1] was 0.7. In addition, the EC50 in series [2] came to 8800 nM.

Turning to `Cc1ccc(S(=O)(=O)N(Cc2ccc(Cl)cc2)Cc2ccc([N+](=O)[O-])s2)cc1`, the Ratio in series [1] was 0.5. The EC50 in series [2] came out at 2500 nM.

With `CC(C)(C)OC(=O)N1CCCC(CN(Cc2ccc(Cl)cc2)Cc2ccc([N+](=O)[O-])s2)C1` (racemic), the Ratio in series [1] is 0.9.

Turning to `O=C(Oc1ccccc1)N1CCC(CN(Cc2ccc(Cl)cc2)Cc2ccc([N+](=O)[O-])s2)C1` (racemic), in series [1], the Ratio was found to be 0.55.

For `O=C(Nc1ccccc1)N1CCC(CN(Cc2ccc(Cl)cc2)Cc2ccc([N+](=O)[O-])s2)C1` (racemic), the Ratio in series [1] came to 0.33. Moreover, in series [2], the EC50 is 620 nM.

On to `CC(C)(C)OC(=O)N1CCCC(N(Cc2ccc(Cl)cc2)Cc2ccc([N+](=O)[O-])s2)C1` (racemic), for which the Ratio in series [1] amounted to 0.14.

With `CC(C)(C)OC(=O)CNCc1ccc(Cl)cc1`, the Ratio in series [1] worked out at 1.2.

For the compound `CC(C)(C)OC(=O)N1CCC(CN(Cc2ccc(Cl)cc2)Cc2ccc([N+](=O)[O-])s2)CC1`, the Ratio in series [1] was found to be 0.8.

Regarding `CS(=O)(=O)N1CCC(CN(Cc2ccc(Cl)cc2)Cc2ccc([N+](=O)[O-])s2)C1` (racemic), the concentration at 2 h in series [3] stood at 1300 nM; in series [4], 540 nM. In addition, the Ratio in series [1] stood at 0.3. In addition, the EC50 in series [2] was 570 nM.

As for `CC(C)(C)OC(=O)CN(Cc1ccccc1)Cc1ccc([N+](=O)[O-])s1`, the Ratio in series [1] turned out to be 1.1.

As to `CC(=O)N1CCC(CN(Cc2ccc(Cl)cc2)Cc2ccc([N+](=O)[O-])s2)C1` (racemic), in series [1], the Ratio came to 0.35. Moreover, the EC50 in series [2] stood at 1600 nM.

For the compound `COC(=O)CN(Cc1ccc(Cl)cc1)Cc1ccc([N+](=O)[O-])s1`, in series [1], the Ratio stood at 0.8. Also, the concentration giving a half-maximal response (EC50) in series [2] is 3900 nM.

Turning to `O=[N+]([O-])c1ccc(CN(Cc2ccc(Cl)cc2)Cc2nc3ccccc3s2)s1`, the Ratio in series [1] came to 0.5. Moreover, the EC50 in series [2] is 4000 nM.

As to `CC(C)(C)OC(=O)CN(Cc1ccncc1)Cc1ccc(Cl)cc1`, the Ratio in series [1] amounted to 0.81.

`O=C(c1cccc2ccccc12)N(Cc1ccc(Cl)cc1)Cc1ccc([N+](=O)[O-])s1`: the Ratio in series [1] was 0.4. In series [2], the EC50 amounted to 2600 nM.

With `CC(C)(C)OC(=O)CN(Cc1ccc(F)cc1)Cc1ccc([N+](=O)[O-])s1`, in series [1], the Ratio came to 0.77. Besides, in series [2], the EC50 came out at 2000 nM.

Take `O=C(Nc1ccc([N+](=O)[O-])cc1)N1CCC(CN(Cc2ccc(Cl)cc2)Cc2ccc([N+](=O)[O-])s2)C1` (racemic): the Ratio in series [1] came to 0.37. Further, the half-maximal effective concentration (EC50) in series [2] came to 400 nM.

The values are drawn from ChEMBL document CHEMBL2057134, “Small molecule tertiary amines as agonists of the nuclear hormone receptor Rev-erbα” (Bioorg Med Chem Lett, 2012).
